# How the values were obtained:
# Mus musculus [1] = assay: In vivo inhibition of D5D in C57BL/6J mouse liver assessed as decrease in AA/DGLA ratio by measuring inhibition index at 3 mg/kg, qd administered via oral gavage for 4 days by HPLC analysis relative to control; assay type: functional; conditions: 96 h
# Method in brief: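 Male C57BL/6J mice, 7–9 weeks old, on normal chow, individually caged; 3 mg/kg suspension in 0.5% methylcellulose by gavage each morning at 10 mL/kg for 4 days. Liver taken next morning; phospholipid fraction from about 40 mg tissue labeled, AA and DGLA measured by HPLC; AA/DGLA decrease versus vehicle group taken as 100%.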
# [2] = Cmax in ApoE knockout mouse at 1 mg/kg, po qd dosed via gavage for 2 weeks by HPLC analysis; assay type: ADME, organism-based; set-up: dose 1 mg/kg, route oral; conditions: in vivo
# hERG (KCNH2) = hERG (KCNH2) (Homo sapiens, UniProt Q12809); assay: Inhibition of human ERG at 10 uM by patch clamp assay
# hERG (KCNH2), sequence (Q12809 whole entry): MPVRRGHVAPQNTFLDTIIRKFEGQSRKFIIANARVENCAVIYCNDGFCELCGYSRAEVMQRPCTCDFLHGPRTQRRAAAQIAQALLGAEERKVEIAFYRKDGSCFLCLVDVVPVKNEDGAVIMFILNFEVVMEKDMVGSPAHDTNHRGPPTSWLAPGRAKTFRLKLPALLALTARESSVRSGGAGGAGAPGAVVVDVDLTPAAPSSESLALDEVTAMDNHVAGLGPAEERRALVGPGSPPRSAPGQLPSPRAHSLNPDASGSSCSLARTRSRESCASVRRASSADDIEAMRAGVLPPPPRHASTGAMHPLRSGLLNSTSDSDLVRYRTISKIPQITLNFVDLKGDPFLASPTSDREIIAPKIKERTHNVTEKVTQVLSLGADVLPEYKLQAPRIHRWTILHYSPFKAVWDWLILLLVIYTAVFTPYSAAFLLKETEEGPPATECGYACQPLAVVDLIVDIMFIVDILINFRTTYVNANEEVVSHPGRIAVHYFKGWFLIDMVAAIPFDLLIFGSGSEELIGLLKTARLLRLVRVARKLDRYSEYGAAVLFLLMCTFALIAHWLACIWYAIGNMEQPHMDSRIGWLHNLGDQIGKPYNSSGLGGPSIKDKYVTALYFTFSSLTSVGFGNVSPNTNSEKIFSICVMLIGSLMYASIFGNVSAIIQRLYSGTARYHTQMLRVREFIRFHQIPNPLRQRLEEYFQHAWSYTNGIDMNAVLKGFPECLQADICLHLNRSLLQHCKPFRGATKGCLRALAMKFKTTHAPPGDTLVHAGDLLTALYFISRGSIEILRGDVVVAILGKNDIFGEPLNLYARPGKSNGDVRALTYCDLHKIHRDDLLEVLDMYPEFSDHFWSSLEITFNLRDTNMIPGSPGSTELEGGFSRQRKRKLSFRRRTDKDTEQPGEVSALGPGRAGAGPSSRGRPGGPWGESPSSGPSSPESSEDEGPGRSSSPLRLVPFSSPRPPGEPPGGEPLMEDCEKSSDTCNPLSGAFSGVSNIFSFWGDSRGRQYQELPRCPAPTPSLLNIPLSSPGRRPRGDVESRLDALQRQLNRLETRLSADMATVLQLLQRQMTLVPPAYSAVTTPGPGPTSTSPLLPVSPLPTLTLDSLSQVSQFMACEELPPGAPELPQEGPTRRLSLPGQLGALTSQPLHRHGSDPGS
# [3] = Ratio of Cmax in dog ECG model at 5 mg/kg, iv to Cmax in ApoE knockout mouse at 1 mg/kg, po qd dosed via gavage for 2 weeks; assay type: ADME, organism-based; conditions: in vivo, 336 h
# Cytochrome P450 2C8 = target: T1, Cytochrome P450 2C8 (Homo sapiens, UniProt P10632); assay: Inhibition of CYP2C8 (unknown origin); assay type: ADME
# T1 sequence (P10632 whole entry): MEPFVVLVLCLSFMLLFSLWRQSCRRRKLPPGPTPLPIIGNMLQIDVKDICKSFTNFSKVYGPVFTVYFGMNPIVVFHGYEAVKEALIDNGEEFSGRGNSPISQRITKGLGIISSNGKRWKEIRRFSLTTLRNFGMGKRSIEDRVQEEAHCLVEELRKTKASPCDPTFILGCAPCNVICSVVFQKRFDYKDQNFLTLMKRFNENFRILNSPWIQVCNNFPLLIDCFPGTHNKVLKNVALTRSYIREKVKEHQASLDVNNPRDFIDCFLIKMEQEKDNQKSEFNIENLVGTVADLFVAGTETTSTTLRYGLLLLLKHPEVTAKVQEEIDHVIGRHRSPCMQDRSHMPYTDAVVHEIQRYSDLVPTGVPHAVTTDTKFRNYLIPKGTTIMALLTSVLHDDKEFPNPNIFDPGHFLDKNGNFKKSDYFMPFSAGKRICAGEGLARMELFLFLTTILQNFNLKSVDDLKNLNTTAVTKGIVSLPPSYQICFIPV
# Mus musculus [4] = assay: In vivo inhibition of D5D in ApoE knockout mouse assessed as decrease in AA/DGLA ratio at 1 mg/kg, po qd dosed via gavage for 2 weeks by HPLC analysis; assay type: functional; conditions: 336 h
# Method in brief: (§1)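 ApoE KO mice, 13 weeks old, fed Western diet for 2 weeks; from day after diet start, dosed by gavage each morning at 10 mL/kg with suspension (0.3–3 mg/kg). Livers taken morning after final dose; phospholipid AA and DGLA measured by HPLC after labeling; AA/DGLA decrease relative to vehicle group as 100%.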
# [5] = AUC (0 to 8 hrs) in mouse at 0.1 mg/kg, iv or 1 mg/kg, po; assay type: ADME, organism-based; conditions: in vivo
# Mus musculus [6] = assay: In vivo inhibition of D5D in ApoE knockout mouse assessed as decrease in AA/DGLA ratio at 3 mg/kg, po qd dosed via gavage for 2 weeks by HPLC analysis; assay type: functional; conditions: 336 h; method in brief: as §1
# Cytochrome P450 2D6 = Cytochrome P450 2D6 (Homo sapiens, UniProt P10635); assay: Inhibition of CYP2D6 (unknown origin); assay type: ADME
# Cytochrome P450 2D6, sequence (P10635 whole entry): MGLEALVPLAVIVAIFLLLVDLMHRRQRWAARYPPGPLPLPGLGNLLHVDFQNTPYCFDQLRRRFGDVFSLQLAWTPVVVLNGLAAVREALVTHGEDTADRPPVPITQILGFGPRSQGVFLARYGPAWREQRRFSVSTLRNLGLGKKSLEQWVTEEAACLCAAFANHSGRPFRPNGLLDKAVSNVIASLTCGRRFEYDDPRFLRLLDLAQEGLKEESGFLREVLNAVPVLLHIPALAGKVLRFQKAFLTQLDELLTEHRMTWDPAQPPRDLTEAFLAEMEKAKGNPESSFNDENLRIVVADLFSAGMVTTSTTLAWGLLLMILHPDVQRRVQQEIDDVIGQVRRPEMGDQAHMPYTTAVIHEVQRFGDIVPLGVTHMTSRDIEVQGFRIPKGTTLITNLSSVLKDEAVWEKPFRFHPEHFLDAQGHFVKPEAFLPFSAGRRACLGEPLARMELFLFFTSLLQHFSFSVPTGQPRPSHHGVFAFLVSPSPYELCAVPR
# [7] = MRT (0 to 8 hrs) in mouse at 0.1 mg/kg, iv or 1 mg/kg, po measured; assay type: ADME, organism-based; conditions: in vivo
# Mus musculus [8] = assay: In vivo inhibition of D5D in ApoE knockout mouse assessed as decrease in AA/DGLA ratio at 0.3 mg/kg, po qd dosed via gavage for 2 weeks by HPLC analysis; assay type: functional; conditions: 336 h; method in brief: as §1
# [9] = Induction of CYP3A (unknown origin); assay type: ADME; conditions: human
# Cytochrome P450 3A4 = Cytochrome P450 3A4 (Homo sapiens, UniProt P08684); assay: Inhibition of CYP3A4 (unknown origin); assay type: ADME
# Cytochrome P450 3A4, sequence (P08684 whole entry): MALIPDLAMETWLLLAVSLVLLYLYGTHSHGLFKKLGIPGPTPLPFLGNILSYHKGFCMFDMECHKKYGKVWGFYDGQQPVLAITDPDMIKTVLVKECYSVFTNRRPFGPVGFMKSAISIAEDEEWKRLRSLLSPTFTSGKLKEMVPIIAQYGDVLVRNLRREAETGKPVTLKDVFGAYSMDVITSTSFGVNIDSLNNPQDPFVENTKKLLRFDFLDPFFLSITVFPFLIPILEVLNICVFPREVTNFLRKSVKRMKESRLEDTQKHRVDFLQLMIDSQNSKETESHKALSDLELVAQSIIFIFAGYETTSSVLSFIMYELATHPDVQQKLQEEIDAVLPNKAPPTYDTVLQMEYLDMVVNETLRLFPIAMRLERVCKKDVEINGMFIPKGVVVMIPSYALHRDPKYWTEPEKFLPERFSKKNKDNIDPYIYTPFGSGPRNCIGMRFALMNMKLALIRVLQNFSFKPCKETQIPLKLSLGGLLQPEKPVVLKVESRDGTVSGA
# [10] = target: Acyl-CoA (8-3)-desaturase (Homo sapiens, UniProt O60427); assay: Inhibition of D5D in human HepG2 cells assessed as [14C]AA formation from [14C]DGLA preincubated for 30 mins followed by [14C]eicosatrienoic acid addition measured after 3 hrs by TLC analysis; assay type: cell-based
# Acyl-CoA (8-3)-desaturase (Homo sapiens, UniProt O60427), sequence (O60427 whole entry): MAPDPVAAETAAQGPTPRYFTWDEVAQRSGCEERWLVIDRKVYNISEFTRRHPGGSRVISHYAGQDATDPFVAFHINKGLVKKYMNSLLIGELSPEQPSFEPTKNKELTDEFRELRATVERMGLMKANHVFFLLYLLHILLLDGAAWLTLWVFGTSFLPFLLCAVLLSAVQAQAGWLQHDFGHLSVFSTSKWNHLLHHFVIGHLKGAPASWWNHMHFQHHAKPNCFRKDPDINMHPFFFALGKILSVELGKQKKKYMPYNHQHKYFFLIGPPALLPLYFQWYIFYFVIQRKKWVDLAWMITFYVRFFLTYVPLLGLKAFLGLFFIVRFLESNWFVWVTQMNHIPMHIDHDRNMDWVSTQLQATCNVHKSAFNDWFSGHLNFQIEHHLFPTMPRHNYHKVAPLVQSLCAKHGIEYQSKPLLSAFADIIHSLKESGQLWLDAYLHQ
# Method in brief: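 HepG2 plated at 1 × 10^5 cells/well, cultured overnight in DMEM/10% FBS, PBS-washed, then preincubated 30 min at 37 °C with compound in DMEM with penicillin/streptomycin and 0.3% BSA. 0.1 μCi [14C]eicosatrienoic acid added and cells incubated 3 h at 37 °C; lipids saponified overnight at 55 °C with NaOH, acidified, extracted with chloroform/MeOH, separated by TLC.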
# Canis familiaris = assay: Cardiotoxicity in dog at 5 mg/kg, iv by ECG analysis; assay type: toxicity, organism-based, Canis lupus familiaris; conditions: in vivo
# [11] = Oral bioavailability in mouse at 0.1 mg/kg, iv or 1 mg/kg administered as cassette dose up to 8 hrs; assay type: ADME, organism-based; conditions: in vivo
# Cytochrome P450 2C9 = Cytochrome P450 2C9 (Homo sapiens, UniProt P11712); assay: Inhibition of CYP2C9 (unknown origin); assay type: ADME
# Cytochrome P450 2C9, sequence (P11712 whole entry): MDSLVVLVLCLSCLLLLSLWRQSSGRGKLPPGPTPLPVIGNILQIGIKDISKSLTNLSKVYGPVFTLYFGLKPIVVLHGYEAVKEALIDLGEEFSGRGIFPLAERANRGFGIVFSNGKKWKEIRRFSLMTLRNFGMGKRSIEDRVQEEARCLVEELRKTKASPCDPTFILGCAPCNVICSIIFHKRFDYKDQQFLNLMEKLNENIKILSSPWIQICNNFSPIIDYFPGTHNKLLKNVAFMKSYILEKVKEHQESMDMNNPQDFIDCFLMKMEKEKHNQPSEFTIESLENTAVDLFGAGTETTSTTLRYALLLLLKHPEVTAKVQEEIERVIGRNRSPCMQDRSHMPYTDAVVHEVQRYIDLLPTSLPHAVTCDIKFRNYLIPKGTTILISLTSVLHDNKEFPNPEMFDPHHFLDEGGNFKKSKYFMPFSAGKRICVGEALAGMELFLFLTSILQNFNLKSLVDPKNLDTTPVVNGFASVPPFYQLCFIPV
# [12] = Cmax in dog at 5 mg/kg, iv; assay type: ADME, organism-based, Canis lupus familiaris; set-up: dose 5 mg/kg, route intravenous; conditions: in vivo
# [13] = target: Acyl-CoA (8-3)-desaturase (Rattus norvegicus, UniProt Q920R3); assay: Displacement of [3H]T-3364366 from D5D in rat liver microsomal membrane preincubated for 15 mins followed by radioligand addition measured after 150 mins by TopCount microscintillation counting assay; assay type: cell membranes
# Acyl-CoA (8-3)-desaturase (Rattus norvegicus, UniProt Q920R3), sequence (Q920R3 whole entry): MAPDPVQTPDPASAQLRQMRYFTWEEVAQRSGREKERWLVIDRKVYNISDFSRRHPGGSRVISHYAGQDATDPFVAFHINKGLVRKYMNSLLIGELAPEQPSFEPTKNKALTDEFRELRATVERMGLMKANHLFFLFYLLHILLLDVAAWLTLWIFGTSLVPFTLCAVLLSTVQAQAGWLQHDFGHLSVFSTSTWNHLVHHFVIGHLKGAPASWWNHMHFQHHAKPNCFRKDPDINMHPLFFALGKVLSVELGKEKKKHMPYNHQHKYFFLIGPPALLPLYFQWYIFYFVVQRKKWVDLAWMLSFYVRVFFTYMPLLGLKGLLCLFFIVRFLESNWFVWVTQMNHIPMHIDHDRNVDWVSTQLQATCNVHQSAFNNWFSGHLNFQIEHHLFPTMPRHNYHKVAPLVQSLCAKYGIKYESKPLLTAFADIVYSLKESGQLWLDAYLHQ
# Method in brief: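 Rat liver microsome fraction (30 μg/well) preincubated 15 min with test compound at room temperature in 10 mM Tris-HCl pH 7.5, 100 mM KCl, 10 mM NaF buffer, 200 μL/well; bound ligand trapped on GF/C filters, washed 5× with ice-cold buffer, counted by scintillation. Nonspecific binding with 10 μM unlabeled T-3364366; IC50 from three-parameter logistic fit.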
# CYP2C9 = CYP2C9 (Homo sapiens, UniProt P11712); assay: Inhibition of CYP2C9 (unknown origin) at 10 uM
# CYP2C9, sequence (P11712 whole entry): as the sequence (P11712 whole entry) above
# Liver [14] = assay: Metabolic stability in human liver microsomes; assay type: ADME, microsome
# Liver [15] = assay: Metabolic stability in mouse liver microsomes; assay type: ADME, microsome
# [16] = MRT (0 to 8 hrs) in mouse at 1 mg/kg, po administered as cassette dose; assay type: ADME, organism-based; conditions: in vivo
# Mus musculus [17] = assay: In vivo inhibition of D5D in C57BL/6J mouse liver assessed as decrease in AA/DGLA ratio by measuring inhibition index at 3 mg/kg, qd administered via oral gavage for 4 days by HPLC analysis relative to control; conditions: 96 h
# [18] = AUC (0 to 8 hrs) in mouse at 1 mg/kg, po administered as cassette dose; assay type: ADME, organism-based; set-up: time < 8 hr, dose 1 mg/kg, route oral; conditions: in vivo
# [19] = Drug level in human hepatocytes treated with 5-(4-Fluorophenyl)-3-(3-methoxyphenyl)-1,3-oxazolidin-2-one by LC-MS/MS analysis; assay type: ADME, cell-based, Hepatocyte
# [20] = Drug level in mouse hepatocytes treated with 5-(4-Fluorophenyl)-3-(3-methoxyphenyl)-1,3-oxazolidin-2-one by LC-MS/MS analysis; assay type: ADME, cell-based, Hepatocyte
compound,measurement,setting,value
C[C@H]1[C@H](c2ccc(F)cc2)OC(=O)N1c1cc(C#N)cc(C#N)c1,inhibition in vivo at 3 mg/kg,Mus musculus [1],74%
same,Cmax,[2],280 ng/mL
same,inhibition at 10 µM,hERG (KCNH2),30.7%
same,Ratio,[3],> 25
same,inhibition (INH),Cytochrome P450 2C8,Not Active
same,inhibition in vivo at 1 mg/kg,Mus musculus [4],67%
same,AUC(0-t),[5],891 ng·h/mL
same,inhibition in vivo at 3 mg/kg,Mus musculus [6],66%
same,inhibition (INH),Cytochrome P450 2D6,Not Active
same,MRT last,[7],4 h
same,inhibition in vivo at 0.3 mg/kg,Mus musculus [8],61%
same,Activity,[9],Not Active
same,inhibition (INH),Cytochrome P450 3A4,Not Active
same,IC50,[10],1.5 nM
same,Activity,Canis familiaris,Non-Toxic
same,bioavailability,[11],53.3%
same,inhibition (INH),Cytochrome P450 2C9,Not Active
same,Cmax,[12],7150 ng/mL
same,IC50,[13],1.5 nM
same,inhibition at 10 µM,CYP2C9,28.5%
N#Cc1cccc(N2C[C@H](c3ccc(F)cc3)OC2=O)c1,Stability,Liver [14],4 µL/min/mg
same,IC50,[10],60 nM
same,IC50,[13],49 nM
same,Stability,Liver [15],50 µL/min/mg
C[C@@H]1[C@@H](c2ccc(F)cc2)OC(=O)N1c1cccc(C#N)c1,IC50,[13],5800 nM
C[C@H]1[C@H](c2ccc(F)cc2)OC(=O)N1c1cccc(C#N)c1,MRT last,[16],3.4 h
same,inhibition in vivo at 3 mg/kg,Mus musculus [17],42%
same,IC50,[10],8.7 nM
same,AUC(0-t) at 8 h,[18],2080 ng·h/mL
same,bioavailability,[11],87.2%
same,IC50,[13],5.3 nM
same,Stability,Liver [15],24 µL/min/mg
Cn1c(=O)n(Cc2cc(O)c(Cl)cc2Cl)c2ccccc21,IC50,[13],39 nM
COc1ccc(CN(C)C(=O)c2ccc3c(c2)OCO3)c(OC)c1,IC50,[13],310 nM
O=C1OC(c2ccc(F)cc2)CN1c1cccc(O)c1 (centres undefined),Drug metabolism,[19],Metabolite_Detected
N#Cc1cccc(N2C[C@@H](c3ccc(F)cc3)OC2=O)c1,IC50,[13],> 10000 nM
C[C@H]1[C@H](c2ccc(F)cc2)OC(=O)N1c1cc(Cl)cc(C#N)c1,inhibition in vivo at 3 mg/kg,Mus musculus [1],71%
same,AUC(0-t),[5],974 ng·h/mL
same,MRT last,[7],4.2 h
same,IC50,[10],0.52 nM
same,bioavailability,[11],74.4%
same,IC50,[13],< 1 nM
same,inhibition at 10 µM,CYP2C9,44.2%
O=C1OC(c2ccc(F)cc2)CN1c1cccc(OS(=O)(=O)O)c1 (centres undefined),Drug metabolism,[19],Metabolite_Detected
same,Drug metabolism,[20],Metabolite_Detected
O=C1OC(c2ccc(F)cc2)CN1c1cccc(O[C@@H]2O[C@H](CO)[C@@H](O)[C@H](O)[C@H]2O)c1 (some centres undefined),Drug metabolism,[19],Metabolite_Detected
same,Drug metabolism,[20],Metabolite_Detected
CC1(C)C(c2ccc(F)cc2)OC(=O)N1c1cccc(C#N)c1 (racemic),IC50,[13],450 nM
O=C1OC(c2ccccc2)CN1Cc1cc(O)c(Cl)cc1Cl (racemic),IC50,[10],1100 nM
same,IC50,[13],12 nM
O=C1OC(c2ccc(F)cc2)CN1Cc1ccc(Cl)cc1Cl (racemic),IC50,[10],150 nM
same,IC50,[13],79 nM
C[C@H]1[C@H](c2ccc(F)cc2)OC(=O)N1c1cccc(C#N)c1 (racemic),IC50,[10],8.9 nM
same,IC50,[13],13 nM
C[C@@H]1[C@H](c2ccc(F)cc2)OC(=O)N1c1cccc(C#N)c1 (racemic),Stability,Liver [14],21 µL/min/mg
same,IC50,[13],410 nM
same,Stability,Liver [15],7 µL/min/mg
O=C1OC(c2ccc(F)cc2)CN1c1cccc(F)c1 (racemic),Stability,Liver [14],81 µL/min/mg
same,IC50,[10],170 nM
same,IC50,[13],51 nM
O=C1OC(c2ccc(F)cc2)CN1c1ccccc1 (racemic),Stability,Liver [14],45 µL/min/mg
same,IC50,[10],190 nM
same,IC50,[13],150 nM
N#Cc1cccc(N2CC(c3ccc(F)cc3)OC2=O)c1 (racemic),IC50,[10],170 nM
same,IC50,[13],78 nM
same,Stability,Liver [15],94 µL/min/mg
COc1ccc(OC)c(N2CC(c3ccc(F)cc3)OC2=O)c1 (racemic),IC50,[10],18 nM
same,IC50,[13],13 nM
COc1ccc(OC)c(N2CCN(C(=O)c3ccc(Cl)cc3)C(C)C2=O)c1 (racemic),IC50,[13],360 nM
CCn1cc(C(=O)N(C)C(C)c2ccc(F)cc2)c2ccccc21 (racemic),IC50,[13],47 nM
C[C@H]1[C@H](c2ccc(F)cc2)OC(=O)N1c1cc(F)cc(C#N)c1 (racemic),MRT last,[16],3.8 h
same,inhibition in vivo at 3 mg/kg,Mus musculus [17],63%
same,IC50,[10],3.7 nM
same,AUC(0-t) at 8 h,[18],1200 ng·h/mL
same,bioavailability,[11],61%
same,IC50,[13],4 nM
O=C1OC(c2ccc(F)cc2)CN1c1cccc(Cl)c1 (racemic),Stability,Liver [14],72 µL/min/mg
same,IC50,[10],55 nM
same,IC50,[13],23 nM
